{
  "source": "ChEMBL document CHEMBL2331233",
  "about": "“Rational design, efficient syntheses and biological evaluation of N,N'-symmetrically bis-substituted butylimidazole analogs as a new class of potent Angiotensin II receptor blockers” (Eur J Med Chem, 2013)",
  "key": {"[1]": {"molecular_target": "T1, Type-1 angiotensin II receptor (Homo sapiens, UniProt P30556)", "T1 sequence (P30556 whole entry)": "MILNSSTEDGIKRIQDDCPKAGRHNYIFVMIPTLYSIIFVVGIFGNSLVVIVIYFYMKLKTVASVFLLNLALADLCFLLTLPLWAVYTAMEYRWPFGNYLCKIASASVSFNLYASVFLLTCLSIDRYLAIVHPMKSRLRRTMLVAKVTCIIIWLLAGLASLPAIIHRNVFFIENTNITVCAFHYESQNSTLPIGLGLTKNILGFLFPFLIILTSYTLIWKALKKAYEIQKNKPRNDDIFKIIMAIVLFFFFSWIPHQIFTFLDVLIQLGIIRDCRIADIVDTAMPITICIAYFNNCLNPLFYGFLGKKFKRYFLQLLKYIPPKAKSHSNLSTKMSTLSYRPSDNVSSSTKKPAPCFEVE", "test": "Displacement of [125I-Sar1-Ile8]-ANG2 from human Angiotensin 2 type-1 receptor expressed in HEK293 cells after 1 hr by gamma counting analysis", "format": "cell-based", "summary_of_the_method": "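Membranes from HEK 293 cells stably transfected with human AT1 receptor (Geneticin 700 µg/mL selection) incubated in buffer B (50 mM Tris–HCl, 1 mM EDTA, 10 mM MgCl2, 0.2% BSA, bacitracin, aprotinin, pH 7.4) with 100,000–120,000 cpm radioligand and increasing analog concentrations, 1 h, 24 °C; GF/C filtration. Nonspecific binding with 1000 nM [Sar1-Ile8]ANGII. One-site nonlinear fit gives -log IC50; 2–4 experiments.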"}, "[2]": {"test": "Antagonist activity at Angiotensin 2 type-1 receptor in Wistar rat uterus assessed as suppression of ANG2-induced contraction"}},
  "data": [
    {"smiles": "CCCCc1n(Cc2ccc(-c3ccccc3-c3nn[nH]n3)cc2)c(CO)c(Cl)[n+]1Cc1ccc(-c2ccccc2-c2nn[nH]n2)cc1", "values": [
      {"measurement": "IC50", "setting": "[1]", "value": 0.417, "unit": "µM"}
    ]},
    {"smiles": "CCCCc1c[n+](Cc2ccc(-c3ccccc3-c3nn[n-]n3)cc2)cn1Cc1ccc(-c2ccccc2-c2nn[nH]n2)cc1", "values": [
      {"measurement": "IC50", "setting": "[1]", "value": 0.000912, "unit": "µM"}
    ]},
    {"smiles": "CCCCc1c[n+](Cc2ccc(-c3ccccc3-c3nn[n-]n3)cc2)cn1Cc1ccc(-c2ccccc2-c2nn[n-]n2)cc1.[Br-].[Na+].[Na+]", "values": [
      {"measurement": "pA2", "setting": "[2]", "value": 8.45},
      {"measurement": "IC50", "setting": "[1]", "value": 0.00288, "unit": "µM"}
    ]},
    {"smiles": "CCCCc1c(Cl)[n+](Cc2ccc(-c3ccccc3-c3nn[nH]n3)cc2)cn1Cc1ccc(-c2ccccc2-c2nn[nH]n2)cc1", "values": [
      {"measurement": "IC50", "setting": "[1]", "value": 0.832, "unit": "µM"}
    ]},
    {"smiles": "CCCCc1c(Cl)[n+](Cc2ccc(-c3ccccc3-c3nn[nH]n3)cc2)c(CO)n1Cc1ccc(-c2ccccc2-c2nn[nH]n2)cc1", "values": [
      {"measurement": "IC50", "setting": "[1]", "value": 6.46, "unit": "µM"}
    ]},
    {"smiles": "CCCCc1c[n+](Cc2ccc(-c3ccccc3-c3nn[nH]n3)cc2)c(CO)n1Cc1ccc(-c2ccccc2-c2nn[nH]n2)cc1.[Br-]", "values": [
      {"measurement": "pA2", "setting": "[2]", "value": 8.58},
      {"measurement": "IC50", "setting": "[1]", "value": 0.00427, "unit": "µM"}
    ]},
    {"smiles": "CCCCc1c[n+](Cc2ccc(-c3ccccc3-c3nn[nH]n3)cc2)cn1Cc1ccc(-c2ccccc2-c2nn[nH]n2)cc1", "values": [
      {"measurement": "IC50", "setting": "[1]", "value": 0.000347, "unit": "µM"}
    ]},
    {"smiles": "CCCCc1c(Br)[n+](Cc2ccc(-c3ccccc3-c3nn[nH]n3)cc2)cn1Cc1ccc(-c2ccccc2-c2nn[nH]n2)cc1", "values": [
      {"measurement": "IC50", "setting": "[1]", "value": 0.708, "unit": "µM"}
    ]},
    {"smiles": "CCCCc1c(Br)[n+](Cc2ccc(-c3ccccc3-c3nn[nH]n3)cc2)c(CO)n1Cc1ccc(-c2ccccc2-c2nn[nH]n2)cc1.[Br-]", "values": [
      {"measurement": "pA2", "setting": "[2]", "value": 7.13},
      {"measurement": "IC50", "setting": "[1]", "value": 0.0427, "unit": "µM"}
    ]},
    {"smiles": "CCCCc1c[n+](Cc2ccc(-c3ccccc3C(=O)O)cc2)cn1Cc1ccc(-c2ccccc2C(=O)O)cc1", "values": [
      {"measurement": "IC50", "setting": "[1]", "value": 0.331, "unit": "µM"}
    ]},
    {"smiles": "CCCCc1c[n+](Cc2ccc(-c3ccccc3C(=O)O)cc2)c(CO)n1Cc1ccc(-c2ccccc2C(=O)O)cc1", "values": [
      {"measurement": "IC50", "setting": "[1]", "value": 0.501, "unit": "µM"}
    ]},
    {"smiles": "CCCCc1n(Cc2ccc(-c3ccccc3-c3nn[nH]n3)cc2)cc[n+]1Cc1ccc(-c2ccccc2-c2nn[nH]n2)cc1", "values": [
      {"measurement": "IC50", "setting": "[1]", "value": 1.7, "unit": "µM"}
    ]}
  ]
}
